Inconclusive results are not listed.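 How the source made its calls, unless noted: active means cell viability at or below a set limit in both duplicate runs, the limit being the all-compound median minus 4 SD (cut at about 23% in these data, passing the limit was not always enough); inconclusive means no clear call, values can overlap the other calls; inactive means the rest.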
Columns and labels:
[1] = OD615 S. cerevisiae growth inhibition, permissive medium, pilot counter-assay, permissive growth control for S. cerevisiae lifespan shortening project (AID 705;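 active means growth inhibition above 25% in both replicates, a cutoff set 3 SD above the mean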); conditions: OD615, 24 h, at 10 µM, hits give high values
Procedure, shortened: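 System: S. cerevisiae with engineered DeaD lifespan system / Measured by: absorbance (optical density) at 615 nm / Read-out: reduction in yeast growth (OD615) / Times: 4 h cell pre-growth, 24 h exposure at 30 °C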

[2] = Restrictive medium S. cerevisiae growth inhibition, OD615, pilot screen of yeast lifespan reduction project, restrictive growth control (AID 706;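 active means growth inhibition above a set limit, 3 SD over mean compound inhibition, in both replicates, cut at about 43% in these data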;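 further: modified DeaD lifespan yeast strain shifted to restrictive glucose medium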); conditions: OD615, 48 h, at 10 µM, hits give high values
Procedure, shortened: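 System: Engineered S. cerevisiae DeaD strain | Buffer or medium: Glucose-based CSMM-D restrictive medium | Schedule: 4 h pre-incubation, 48 h exposure at 30 °C | Technique: Optical density at 615 nm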

[3] = viability gain of MRP-1-high H69AR cells under doxorubicin, pilot screen, MRP-1 activator project, CellTiter-Glo, duplicate (AID 807;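 active means viability increase at or above a cutoff of the median across tested compounds plus 3 SD, cut at about 8.5% in these data, passing the limit was not always enough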;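 further: compound pretreatment 18-22 h then 72 h combined with doxorubicin; 0% = doxorubicin alone and 100% = vehicle without doxorubicin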); conditions: H69AR viability with doxorubicin, CellTiter-Glo luminescence; at 10 µM; hits give high values
[4] = growth suppression of beta-catenin knockout HCT116, pilot screen, human colon tumor cells (AID 823); conditions: CellTiter-Glo, 60 h, at 10 µM, hits give low values;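 further: 0% = wells killed by 20 µM Hyamine and 100% = untreated DMSO cell wells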
[5] = growth suppression of PTEN-deleted HCT116, pilot screen, cell-based, HCT116 clonal line, CellTiter-Glo (AID 824;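 active means viability at or below 27.92% in each of two runs, the all-compound median minus 4 SD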;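 further: 0% = 20 µM Hyamine control and 100% = vehicle cell control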); conditions: 60 h, at 10 µM, hits give low values
[6] = inhibitors of the yeast RAM network, pilot screen, dse1pr::URA3 reporter, 5-FOA selection (AID 869;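 active means inhibition over a set limit, the all-compound mean plus 3 SD, in both replicate runs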;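 further: 0% = DMSO wells with no growth and 100% = 10 µM 1-NA-PP1 with full growth; RAM network block rescues cells from 5-FOA so hits raise OD615 growth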); conditions: S. cerevisiae dse1pr::URA3 5-FOA growth, OD615, 2 d; at 10 µM; hits give high values; strain carries analog-sensitive mutant Cbk1 kinase
[7] = RAM signaling pathway blockade in yeast – S. cerevisiae, Pdr1DBD-CYC8 efflux-inhibited sensitized strain, primary screen (AID 1298;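 active means RAM network inhibition above 8.4% in each of two replicates, 3 SD over the compound average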;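 further: 0% = DMSO untreated cells without growth and 100% = 10 µM 1-NA-PP1 full growth; higher means more yeast growth rescued from 5-FOA killing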); conditions: S. cerevisiae cbk1-as DSE1-URA3 strain, 5-FOA growth OD615, 2 d; at 50 µM; hits give high values

CC(NS(C)(=O)=O)C(c1cccs1)N1CCN(Cc2ccccc2)CC1 (stereo unspecified)
inactive: growth inhibition [1] -7.18% | growth inhibition [2] 11.4% | viability increase [3] -1.92% | viability [4] 85.5% | viability [5] 87.3% | inhibition [6] 1.25% | RAM network inhibition [7] 3.61%

Cc1nn(C)c(C)c1S(=O)(=O)N(CC(=O)NCCN1CCOCC1)c1ccc(C(C)C)cc1
inactive: growth inhibition [1] -13.5% | growth inhibition [2] -11.8% | viability increase [3] -1.69% | viability [4] 102% | viability [5] 101% | inhibition [6] 1.83% | RAM network inhibition [7] 2.73%

O=S(=O)(Nc1nnc(-c2ccccc2)s1)c1ccc(Cl)cc1
inactive: growth inhibition [1] 4.67% | growth inhibition [2] 14.4% | viability increase [3] -0.34% | viability [4] 104% | viability [5] 105% | inhibition [6] 3.29% | RAM network inhibition [7] 1.95%

C=CCSC1=N/C(=C\c2ccc3c(c2)OCO3)C(=O)S1
inactive: growth inhibition [1] -6.71% | growth inhibition [2] -9.09% | viability increase [3] -5.28% | viability [4] 103% | viability [5] 96.7% | inhibition [6] 4.59% | RAM network inhibition [7] 7.07%

CC(=O)N1CCc2c(sc(NC(=O)C3CC3)c2-c2nc3ccccc3s2)C1
inactive: growth inhibition [1] 0.95% | growth inhibition [2] -2.89% | viability increase [3] -3.03% | viability [4] 65.4% | viability [5] 63.4% | inhibition [6] 1.99% | RAM network inhibition [7] 4.93%

Cc1[nH]c2ccc(-c3n[nH]c(=S)n3C)cc2c1C
inactive: growth inhibition [1] -4.45% | growth inhibition [2] -17.6% | viability increase [3] 0.84% | viability [4] 98.9% | viability [5] 93.3% | inhibition [6] 1.31% | RAM network inhibition [7] 0.57%

CCn1cc(S(=O)(=O)CC(=O)Nc2ccc(C)cc2)c2ccccc21
inactive: growth inhibition [1] 0.74% | growth inhibition [2] -4.11% | viability increase [3] -0.58% | viability [4] 92.7% | viability [5] 93% | inhibition [6] 1.61% | RAM network inhibition [7] 2.02%

Cc1ccc2c(CC(=O)Nc3nc(C)cs3)coc2c1
inactive: growth inhibition [1] -5.02% | growth inhibition [2] 0.02% | viability increase [3] 0.52% | viability [4] 76.5% | viability [5] 80.4% | inhibition [6] 1.38% | RAM network inhibition [7] 0.88%

Cc1ccc2c(c1)C(c1ccccc1)N(C(=O)C(C)C)CC(=O)N2 (stereo unspecified)
inactive: growth inhibition [1] -14.9% | growth inhibition [2] -15.6% | viability increase [3] -1.2% | viability [4] 102% | viability [5] 92.1% | inhibition [6] 1.64% | RAM network inhibition [7] 4.21%

CCCOC(=O)c1cccc(NC(=O)C(C)(C)C)c1
inactive: growth inhibition [1] -17.4% | growth inhibition [2] -14.3% | viability increase [3] 0.9% | viability [4] 98.7% | viability [5] 98.8% | inhibition [6] -0.725% | RAM network inhibition [7] 1.87%

CN(C)C(=O)CSc1nnc(-c2cccnc2)n1-c1ccccc1
inactive: growth inhibition [1] -5.85% | growth inhibition [2] -5.54% | viability increase [3] -0.98% | viability [4] 98.6% | viability [5] 95.1% | inhibition [6] 1.36% | RAM network inhibition [7] 2.91%

Cc1cc(NS(=O)(=O)c2ccc(NC(=O)Nc3ccccc3)cc2)no1
inactive: growth inhibition [1] 4.26% | growth inhibition [2] -7.87% | viability increase [3] 1.41% | viability [4] 101% | viability [5] 103% | inhibition [6] 1.92% | RAM network inhibition [7] 1.02%

CC1CCCCC1NC(=O)C1CCN(C(=O)c2sccc2-n2cccc2)CC1 (stereo unspecified)
inactive: growth inhibition [1] -4.95% | growth inhibition [2] -6.6% | viability increase [3] -1.22% | viability [4] 105% | viability [5] 94.8% | inhibition [6] 2.28% | RAM network inhibition [7] 4.86%

COc1ccc(C)cc1NC(=O)Cn1cnc2sc(C)c(S(=O)(=O)N3CCOCC3)c2c1=O
inactive: growth inhibition [1] 4.46% | growth inhibition [2] 4.67% | viability increase [3] -1.23% | viability [4] 102% | viability [5] 99.3% | inhibition [6] 2.75% | RAM network inhibition [7] 9.74%

Cc1cc(C)c(C#N)c(Nc2ccc3c(c2)OCCO3)n1
inactive: growth inhibition [1] 0.055% | growth inhibition [2] -10.2% | viability increase [3] -1.17% | viability [4] 97.6% | viability [5] 93.9% | inhibition [6] 0.915% | RAM network inhibition [7] 0.66%

C=CCn1c(SCC(=O)NCc2ccco2)nc2sc3c(c2c1=O)CCC3
inactive: growth inhibition [1] -1.65% | growth inhibition [2] 0.995% | viability increase [3] -4.9% | viability [4] 98.6% | viability [5] 92.6% | inhibition [6] 2.48% | RAM network inhibition [7] 1.5%

O=C(NC(C(=O)c1ccccc1)N1CCCCC1)c1ccccc1 (stereo unspecified)
inactive: growth inhibition [1] -8.09% | growth inhibition [2] -3.47% | viability increase [3] -2.31% | viability [4] 91.2% | viability [5] 98% | inhibition [6] -0.65% | RAM network inhibition [7] 1.67%

CC(=O)Nc1nc2c(F)cccc2s1
inactive: growth inhibition [1] -14.9% | growth inhibition [2] -3% | viability increase [3] -2.43% | viability [4] 96.5% | viability [5] 91.2% | inhibition [6] 1.6% | RAM network inhibition [7] 7.94%

— PubChem BioAssay
